Read-outs that look alike come from different tables or passages of the source.
What was measured:
Ca^2+-S100B = target: T1, Ca^2+-S100B (Rattus norvegicus, UniProt P04631); test: HSQC NMR of Ca2+-loaded S100B with SBiX compounds; type: binding; settings: result in words; for effect on NMR spectra of Ca^2+-S100B (chemical shift perturbations / broadening): compared with pentamidine and heptamidine
T1 sequence (P04631 1-92): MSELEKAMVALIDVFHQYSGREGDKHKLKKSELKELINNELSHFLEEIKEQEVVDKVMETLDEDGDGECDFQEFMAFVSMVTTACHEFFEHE
Procedure, shortened: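 Samples: 15N-labelled rat S100B (purified >99%) at 0.1 mM subunit with 0.125 mM test compound, 10 mM CaCl2, 15 mM NaCl, 0.34 mM NaN3, 0.2% TPEN, 5% DMSO-d6, 10% D2O, 10 mM HEPES pH 7.2. 1H-15N HSQC spectra; 15N shifts indirectly referenced (ratio 0.10132905). Spectra were inspected visually for combined 1H+15N chemical shift perturbations to map the binding site.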

Ca^2+-loaded S100B = target: T2, Ca^2+-loaded S100B (Rattus norvegicus, UniProt P04631); test: Fluorescence polarization competition assay; type: binding; settings: Site 1 probe; result in words
T2 sequence (P04631 1-92): T1 sequence (P04631 1-92)
Procedure, shortened: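 Competition of test compound with 10 nM TAMRA-labelled TRTK12 peptide (CapZ residues 265-276), bound to Site 1 of 1 μM rat S100B, all final concentrations. Compound titrated from the highest attainable concentration. Fluorescence polarization read at room temperature, ex 544 nm/em 590 nm.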

WM115 melanoma cells = test: Cellular assays, EC50 quoted in text without S100B level; type: cell-based, human; settings: for EC50: Homo sapiens; for S100B-dependent killing (high vs low S100B cells): S100B-knockdown cell lines, result in words
[1] = system: WM115 melanoma cells transfected with shRNA^S100B (low S100B); test: SYBR Green cell proliferation; type: cell-based, human; settings: read-out: Low S100B EC50 Mean ± S.D.
[2] = WM-115, read-out: EC50 in cellular assays

Row | Molecule | ability to compete with TAMRA-TRTK probe in FPCA (Ca^2+-loaded S100B) | EC50 (WM115 melanoma cells; [2]) | binding to Ca^2+-S100B as measured using NMR (Ca^2+-S100B) | further results
1 | c1cc(C2=NCCN2)ccc1OCCCCCCCCOc1ccc(C2=NCCN2)cc1 [5d, 1,8-bis (4-(4,5-dihydro-1H-imidazol-2-yl)phenoxy) octane] |  |  |  | effect on NMR spectra of Ca^2+-S100B (chemical shift perturbations / broadening) (Ca^2+-S100B): significant broadening
2 | c1cc(C2=NCCN2)ccc1OCCCCCOc1ccc(C2=NCCN2)cc1 [5b, 1,5-bis(4-(4,5-dihydro-1H-imidazol-2-yl)phenoxy)pentane] |  |  |  | effect on NMR spectra of Ca^2+-S100B (chemical shift perturbations / broadening) (Ca^2+-S100B): significant broadening
3 | c1cc(C2=NCCCN2)ccc1OCCCCCCCOc1ccc(C2=NCCCN2)cc1 [6a, 1,7-bis (4-(1,4,5,6-tetrahydropyrimidin-2-yl)phenoxy)heptane] |  | 200 to 600 µM |  | 
4 | c1cc(C2=NCCCN2)ccc1OCCCCCCOc1ccc(C2=NCCCN2)cc1 [6c, 1,6-bis(4-(1,4,5,6-tetrahydropyrimidin-2-yl)phenoxy)hexane] |  | 25 to 45 µM |  | 
5 | hexamidine [4c] |  |  |  | EC50 [1]: 234 ± 7.9 µM
6 | c1cc(C2=NCCN2)ccc1OCCCCCCOc1ccc(C2=NCCN2)cc1 [5c, 1,6-bis(4-(4,5-dihydro-1H-imidazol-2-yl)phenoxy)hexane] |  |  |  | effect on NMR spectra of Ca^2+-S100B (chemical shift perturbations / broadening) (Ca^2+-S100B): significant broadening
7 | N=C(N)c1ccc(OCCCCCOc2ccc(C(=N)N)cc2)cc1 [4b, pentamidine, reference compound] |  |  |  | EC50 (WM115 melanoma cells; WM-115, read-out: ^CellsEC50): 26 µM
8 | N=C(N)c1ccc(OCCCCCCCOc2ccc(C(=N)N)cc2)cc1 [4a, Heptamidine] |  |  |  | S100B-dependent killing (high vs low S100B cells) (WM115 melanoma cells): selectivity in killing melanoma cells with high S100B over those with low S100B was clearly observed
9 | c1cc(C2=NCCCN2)ccc1OCCCCCOc1ccc(C2=NCCCN2)cc1 [6b, 1,5-bis(4-(1,4,5,6-tetrahydropyrimidin-2-yl)phenoxy)pentane] |  | 200 to 600 µM |  | effect on NMR spectra of Ca^2+-S100B (chemical shift perturbations / broadening) (Ca^2+-S100B): significant broadening

More lines, main results first:

Row | ability to compete with TAMRA-TRTK probe in FPCA (Ca^2+-loaded S100B) | EC50 (WM115 melanoma cells; [2]) | binding to Ca^2+-S100B as measured using NMR (Ca^2+-S100B) | Molecule | further results
10 | found to compete | 35 to 40 µM | interacted | N=C(NCCCCCN)c1ccc(OCCCCCOc2ccc(C(=N)NCCCCCN)cc2)cc1 [compound 8, 4,4′-(pentane-1,5-diylbis(oxy))bis(N-(5-aminopentyl)benzimidamide)] | 
11 |  | 250 to 300 µM |  | c1cc(C2=NCCCCN2)ccc1OCCCCCCOc1ccc(C2=NCCCCN2)cc1 [7c, 1,6-bis(4-(4,5,6,7-tetrahydro-1H-1,3-diazepin-2-yl)phenoxy)hexane] | 
12 |  | 5 to 20 µM |  | c1cc(C2=NCCCCN2)ccc1OCCCCCCCCOc1ccc(C2=NCCCCN2)cc1 [7d, 1,8-bis (4-(4,5,6,7-tetrahydro-1H-1,3-diazepin-2-yl)phenoxy)octane] | 
13 | neither was able to compete | 40 to 50 µM | bound weakly | N=C(N)c1ccc(OCCCN(CCCOc2ccc(C(=N)N)cc2)Cc2ccccc2)cc1 [16a, 4,4′-(((benzylazanediyl)bis(propane-3,1-diyl))bis(oxy))dibenzimidamide] | 
14 |  | 5 to 20 µM |  | c1cc(C2=NCCCCN2)ccc1OCCCCCOc1ccc(C2=NCCCCN2)cc1 [7b, 1,5-bis (4-(4,5,6,7-tetrahydro-1H-1,3-diazepin-2-yl)phenoxy)pentane] | 
15 | found to compete |  | interacted | N=C(NCCCCCCCN)c1ccc(OCCCCCCCOc2ccc(C(=N)NCCCCCCCN)cc2)cc1 [9a, 4,4′-(heptane-1,7-diylbis(oxy))bis(N-(7-aminoheptyl)benzimidamide)] | effect on NMR spectra of Ca^2+-S100B (chemical shift perturbations / broadening) (Ca^2+-S100B): significant broadening
16 |  | 25 to 45 µM |  | c1cc(C2=NCCCN2)ccc1OCCCCCCCCOc1ccc(C2=NCCCN2)cc1 [6d, 1,8-bis(4-(1,4,5,6-tetrahydropyrimidin-2-yl)phenoxy)octane] | 
17 |  | 5 to 20 µM |  | c1cc(C2=NCCCCN2)ccc1OCCCCCCCOc1ccc(C2=NCCCCN2)cc1 [7a, 1,7-bis(4-(4,5,6,7-tetrahydro-1H-1,3-diazepin-2-yl)phenoxy)heptane] | 
18 | neither was able to compete | 130 to 150 µM | ability to bind | CNC(=O)NC(=N)c1ccc(OCCCCCCCOc2ccc(C(=N)NC(=O)NC)cc2)cc1 [compound 11, 4,4′-(heptane-1,7-diylbis (oxy))bis(N-(methylcarbamoyl)benzimidamide)] | 
19 | found to inhibit TAMRA-TRTK binding |  | found to bind | N=C(N)c1ccc(Oc2ccc(-c3cc4ccc(C(=N)N)cc4[nH]3)cc2)cc1 [compound 17, 2-(4-(4-carbamimidoylphenoxy)phenyl)-1H-indole-6-carboximidamide] | S100B-dependent killing (high vs low S100B cells) (WM115 melanoma cells): no S100B-dependent killing
20 | neither was able to compete | < 1 µM | ability to bind | N=C(NC(=O)Nc1ccccc1)c1ccc(OCCCCCCCOc2ccc(C(=N)NC(=O)Nc3ccccc3)cc2)cc1 [compound 10, 4,4′-(heptane-1,7-diylbis(oxy))bis(N-(phenylcarbamoyl)benzimidamide)] | 
21 | neither was able to compete | > 500 µM | bound weakly | CCCN(CCCOc1ccc(C(=N)N)cc1)CCCOc1ccc(C(=N)N)cc1 [16b, 4,4′-(((propylazanediyl)bis(propane-3,1-diyl))bis(oxy))dibenzimidamide] | 
22 | found to compete |  | interacted | N=C(NCCCCCCCN)c1ccc(OCCCCCCCCOc2ccc(C(=N)NCCCCCCCN)cc2)cc1 [9b, 4,4′-(octane-1,8-diylbis (oxy))bis(N-(7-aminoheptyl)benzimidamide)] | effect on NMR spectra of Ca^2+-S100B (chemical shift perturbations / broadening) (Ca^2+-S100B): significant broadening
